The structures appear in SMILES notation. Active and inactive are the calls of the source. The calls are words filed in the database; no cut-off is given here.

Consider four molecules from ChEMBL document CHEMBL3611968, “Reengineered tricyclic anti-cancer agents” (Bioorg Med Chem, 2015).

Series [1] in a line: AUCinfinity in mouse at 10 mg/kg, po. The series is classed as ADME, organism-based. Set-up: dose 10 mg/kg, time infinity, route oral. The following applies: in vivo.
The target of series [2] is D(1A) dopamine receptor (Homo sapiens) (UniProt P21728). Description: Binding affinity to dopamine D1 receptor (unknown origin) at 0.1 mM by radioligand displacement assay relative to control. On the technique in general: Displacement assays read how much labelled ligand stays bound in the presence of the test substance.
Sequence of D(1A) dopamine receptor (Homo sapiens) (P21728 whole entry): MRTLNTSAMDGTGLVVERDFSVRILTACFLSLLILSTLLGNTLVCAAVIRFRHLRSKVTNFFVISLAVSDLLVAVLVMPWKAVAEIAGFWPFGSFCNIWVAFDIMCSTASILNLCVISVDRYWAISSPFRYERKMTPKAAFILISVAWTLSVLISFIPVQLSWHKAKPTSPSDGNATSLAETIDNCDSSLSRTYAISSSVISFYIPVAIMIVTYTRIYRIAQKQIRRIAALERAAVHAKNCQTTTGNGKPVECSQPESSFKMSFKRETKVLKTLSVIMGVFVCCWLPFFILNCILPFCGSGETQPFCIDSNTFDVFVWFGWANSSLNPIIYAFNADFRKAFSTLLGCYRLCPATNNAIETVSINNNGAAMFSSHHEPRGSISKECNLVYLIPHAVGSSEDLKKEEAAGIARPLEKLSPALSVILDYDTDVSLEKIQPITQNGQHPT
For a further series, the system named is Mus musculus. The series can be described thus: Toxicity in mouse assessed as induction of lethargy at 10 mg/kg relative to control. The series is classed as organism-based. The following applies: in vivo.
Series [3] is described as follows: Oral bioavailability in mouse at 10 mg/kg. The series is classed as ADME, organism-based. To be noted: in vivo.
Series [4] is described as follows: Clearance in mouse at 1 mg/kg, iv. The series is classed as ADME, organism-based. To be noted: in vivo.
Series [5] can be described thus: Bioavailability in mouse at 10 mg/kg, ip. The series is classed as ADME, organism-based. The following applies: in vivo.
Series [6] has as its system NCI-H1650. The series can be described thus: Cytotoxicity against human NCI-H1650 cells assessed as growth inhibition after 48 hrs by MTT assay. The series is classed as functional. The following applies: NCI-H1650, 48 h. The method in brief:
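H1650 cells were exposed to drug for 48 h at five concentrations bracketing 1–40 μM in 10 μM steps, with MTT read-out. GI50 is given only where the data form a sigmoidal dose response.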
In general terms: Tetrazolium assays rely on reduction of a dye to a coloured formazan, in cell work by metabolically active cells.

Series [7] is described as follows: AUClast in mouse at 1 mg/kg, iv. The series is classed as ADME, organism-based. To be noted: in vivo.
Series [8] in a line: AUCinfinity in mouse at 1 mg/kg, ip. The series is classed as ADME, organism-based. Set-up: time infinity, route intraperitoneal. To be noted: in vivo.
Series [9] in a line: Cmax in mouse at 10 mg/kg, ip. To be noted: in vivo. The series is classed as ADME, organism-based. Also on record: dose 10 mg/kg, route intraperitoneal.
The nature of series [10]: Initial drug concentration in mouse at 1 mg/kg, iv. The series is classed as ADME, organism-based. The following applies: in vivo.
A short description of series [11]: Half life in mouse at 10 mg/kg, po. The series is classed as ADME, organism-based. The following applies: in vivo.
Series [12] deals with NCI-H1650. The series can be described thus: Cytotoxicity against human NCI-H1650 cells assessed as reduction of colony formation at 20 to 40 uM after 7 days by crystal violet staining. The series is classed as functional, cell-based.
A short description of series [13]: AUClast in mouse at 10 mg/kg, po. The series is classed as ADME, organism-based. The following applies: in vivo.
A short description of series [14]: Half life in mouse at 1 mg/kg, iv. The series is classed as ADME, organism-based. To be noted: in vivo.
For series [15], the target named is D(1A) dopamine receptor (Homo sapiens) (UniProt P21728). The series can be described thus: Binding affinity to dopamine D1 receptor (unknown origin) at 1 mM by radioligand displacement assay relative to control.
The target of series [16] is D(2) dopamine receptor (Homo sapiens) (UniProt P14416). Description: Binding affinity to dopamine D2 receptor (unknown origin) at 1 mM by radioligand displacement assay relative to control.
Sequence of D(2) dopamine receptor (Homo sapiens) (P14416 whole entry): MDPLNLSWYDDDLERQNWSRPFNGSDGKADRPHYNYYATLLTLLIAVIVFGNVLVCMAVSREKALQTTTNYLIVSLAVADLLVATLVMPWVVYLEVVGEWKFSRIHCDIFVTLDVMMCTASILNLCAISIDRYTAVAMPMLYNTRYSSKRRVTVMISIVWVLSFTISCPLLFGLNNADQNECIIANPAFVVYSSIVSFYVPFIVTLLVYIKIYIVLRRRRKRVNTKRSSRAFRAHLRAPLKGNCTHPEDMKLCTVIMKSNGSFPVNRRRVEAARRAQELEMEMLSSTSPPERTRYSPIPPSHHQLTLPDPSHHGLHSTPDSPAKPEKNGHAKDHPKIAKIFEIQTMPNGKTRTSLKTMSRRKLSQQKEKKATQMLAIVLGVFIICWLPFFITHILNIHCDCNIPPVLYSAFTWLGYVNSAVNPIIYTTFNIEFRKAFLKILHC
A short description of series [17]: Cmax in mouse at 10 mg/kg, po. The series is classed as ADME, organism-based. Set-up: dose 10 mg/kg, route oral. To be noted: in vivo.
Series [18] in a line: AUCinfinity in mouse at 1 mg/kg, iv. The series is classed as ADME, organism-based. Set-up: dose 1 mg/kg, time infinity, route intravenous. The following applies: in vivo.
Series [19] is described as follows: Tmax in mouse at 10 mg/kg, ip. The series is classed as ADME, organism-based. To be noted: in vivo.
The nature of series [20]: AUClast in mouse at 10 mg/kg, ip. The series is classed as ADME, organism-based. To be noted: in vivo.
Series [21] has as its system NCI-H1650. Description: Cell cycle arrest in human NCI-H1650 cells assessed as accumulation at sub-G1 phase by propidium iodide staining-based flow cytometric analysis. The series is classed as functional. Background: A flow cytometer gives signals particle by particle.
Series [22] is described as follows: Volume of distribution at steady state in mouse at 1 mg/kg, iv. The following applies: in vivo, read-out: Vdss. The series is classed as ADME, organism-based.
A short description of series [23]: Tmax in mouse at 10 mg/kg, po. The series is classed as ADME, organism-based. The following applies: in vivo.
A short description of series [24]: Half life in mouse at 1 mg/kg, ip. The series is classed as ADME, organism-based. To be noted: in vivo.
The target of series [25] is D(1B) dopamine receptor (Homo sapiens) (UniProt P21918). The series can be described thus: Binding affinity to dopamine D5 receptor (unknown origin) at 0.1 mM by radioligand displacement assay relative to control.
Sequence of D(1B) dopamine receptor (Homo sapiens) (P21918 whole entry): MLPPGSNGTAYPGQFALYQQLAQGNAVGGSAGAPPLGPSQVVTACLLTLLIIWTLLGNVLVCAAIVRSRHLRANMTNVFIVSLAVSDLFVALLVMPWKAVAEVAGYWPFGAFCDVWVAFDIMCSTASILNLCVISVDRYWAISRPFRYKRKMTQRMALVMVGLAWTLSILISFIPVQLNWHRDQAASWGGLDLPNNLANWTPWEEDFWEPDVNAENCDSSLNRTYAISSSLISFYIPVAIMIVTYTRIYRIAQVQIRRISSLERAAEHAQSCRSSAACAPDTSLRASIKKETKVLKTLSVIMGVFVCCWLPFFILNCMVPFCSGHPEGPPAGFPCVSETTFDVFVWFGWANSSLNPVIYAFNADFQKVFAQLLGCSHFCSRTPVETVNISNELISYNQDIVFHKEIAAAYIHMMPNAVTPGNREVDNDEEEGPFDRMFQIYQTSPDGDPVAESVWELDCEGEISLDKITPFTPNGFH
Series [26] has as its target D(2) dopamine receptor (Homo sapiens) (UniProt P14416). The series can be described thus: Binding affinity to dopamine D2 receptor (unknown origin) at 0.1 mM by radioligand displacement assay relative to control.
Series [27] concerns the target T1, D(4) dopamine receptor (Homo sapiens) (UniProt P21917).
T1 sequence (whole entry): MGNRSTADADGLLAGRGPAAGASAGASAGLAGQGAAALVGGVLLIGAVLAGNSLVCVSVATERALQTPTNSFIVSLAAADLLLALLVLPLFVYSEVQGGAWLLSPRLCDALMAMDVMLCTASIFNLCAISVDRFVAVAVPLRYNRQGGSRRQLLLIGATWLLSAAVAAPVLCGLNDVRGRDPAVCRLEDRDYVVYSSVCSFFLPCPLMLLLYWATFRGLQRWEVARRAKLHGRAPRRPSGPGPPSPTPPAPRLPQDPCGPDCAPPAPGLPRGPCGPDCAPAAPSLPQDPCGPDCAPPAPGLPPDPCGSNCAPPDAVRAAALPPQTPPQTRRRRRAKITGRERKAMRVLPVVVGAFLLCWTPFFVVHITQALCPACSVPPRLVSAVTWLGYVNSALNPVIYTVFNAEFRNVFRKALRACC
The series can be described thus: Binding affinity to dopamine D4 receptor (unknown origin) at 0.1 mM by radioligand displacement assay relative to control.

Series [28] concerns the target D(3) dopamine receptor (Homo sapiens) (UniProt P35462). The series can be described thus: Binding affinity to dopamine D3 receptor (unknown origin) at 0.1 mM by radioligand displacement assay relative to control.
The target in series [29] is Sodium-dependent noradrenaline transporter (Homo sapiens) (UniProt P23975). The series can be described thus: Displacement of [3H]-nisoxetine from norepinephrine transporter (unknown origin) at 1 mM relative to control. The gist of the method: (§1)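 Competitive antagonist radioligand binding at monoamine transporters. Serotonin transporter is labelled with [³H]imipramine and norepinephrine transporter with [³H]nisoxetine. The compound was tested at three concentrations, and binding is expressed as percent inhibition of specific radioligand binding. Each value is the mean of two independent determinations.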
Sequence of Sodium-dependent noradrenaline transporter (Homo sapiens) (P23975 whole entry): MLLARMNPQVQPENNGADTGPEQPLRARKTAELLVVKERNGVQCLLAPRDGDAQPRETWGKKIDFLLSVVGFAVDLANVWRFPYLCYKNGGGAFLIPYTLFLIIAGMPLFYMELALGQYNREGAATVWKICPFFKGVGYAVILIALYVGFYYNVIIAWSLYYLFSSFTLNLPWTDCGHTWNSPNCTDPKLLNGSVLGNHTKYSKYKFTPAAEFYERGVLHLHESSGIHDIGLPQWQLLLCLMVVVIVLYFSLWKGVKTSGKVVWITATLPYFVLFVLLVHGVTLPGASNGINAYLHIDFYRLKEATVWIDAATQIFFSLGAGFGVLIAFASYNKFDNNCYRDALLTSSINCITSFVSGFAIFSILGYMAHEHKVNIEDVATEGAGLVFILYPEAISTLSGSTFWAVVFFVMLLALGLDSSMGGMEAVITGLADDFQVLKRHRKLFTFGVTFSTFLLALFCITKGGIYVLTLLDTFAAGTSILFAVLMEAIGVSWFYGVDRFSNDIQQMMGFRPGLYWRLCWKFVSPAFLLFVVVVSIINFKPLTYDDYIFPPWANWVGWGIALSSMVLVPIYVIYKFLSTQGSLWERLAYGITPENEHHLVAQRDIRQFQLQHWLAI

Series [30] addresses Sodium-dependent dopamine transporter (Homo sapiens) (UniProt Q01959). The following applies: 10 mM.
The target in series [31] is Sodium-dependent noradrenaline transporter (Homo sapiens) (UniProt P23975). The series can be described thus: Displacement of [3H]-nisoxetine from norepinephrine transporter (unknown origin) at 0.1 mM relative to control. The gist of the method:
as §1

Series [32] concerns the target Sodium channel protein type 5 subunit alpha (Homo sapiens, UniProt Q14524). Description: Inhibition of Nav1.5 channel (unknown origin) expressed in HEK293 cells at […] by patch clamp assay. The series is classed as cell-based.
Series [33] addresses Sodium-dependent dopamine transporter (Homo sapiens) (UniProt Q01959). To be noted: 1 mM.
In series [34] the test system is NCI-H1650. Description: Cell cycle arrest in human NCI-H1650 cells assessed as accumulation at sub-G1 phase at 1 to 40 uM by propidium iodide staining-based flow cytometric analysis. The series is classed as functional.
Series [35] has as its target Sodium-dependent noradrenaline transporter (Homo sapiens) (UniProt P23975). Description: Displacement of [3H]-nisoxetine from norepinephrine transporter (unknown origin) at 10 mM relative to control. The gist of the method:
as §1

In series [36] the target is D(1B) dopamine receptor (Homo sapiens) (UniProt P21918). The series can be described thus: Binding affinity to dopamine D5 receptor (unknown origin) at 1 mM by radioligand displacement assay relative to control.
The target in series [37] is D(3) dopamine receptor (Homo sapiens) (UniProt P35462). Description: Binding affinity to dopamine D3 receptor (unknown origin) at 1 mM by radioligand displacement assay relative to control.
Sequence of D(3) dopamine receptor (Homo sapiens) (P35462 whole entry): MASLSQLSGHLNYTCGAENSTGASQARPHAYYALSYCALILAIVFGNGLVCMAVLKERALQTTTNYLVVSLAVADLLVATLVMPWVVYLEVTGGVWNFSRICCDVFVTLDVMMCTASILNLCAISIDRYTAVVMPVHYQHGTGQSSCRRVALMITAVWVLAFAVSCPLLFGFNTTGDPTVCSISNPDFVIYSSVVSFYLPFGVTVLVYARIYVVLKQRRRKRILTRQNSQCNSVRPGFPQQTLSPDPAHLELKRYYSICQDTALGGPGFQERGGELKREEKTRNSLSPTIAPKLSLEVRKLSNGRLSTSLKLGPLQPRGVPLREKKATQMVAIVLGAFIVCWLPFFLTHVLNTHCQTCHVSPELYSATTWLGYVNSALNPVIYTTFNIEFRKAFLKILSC
Series [38] deals with RAC-alpha serine/threonine-protein kinase (Homo sapiens) (UniProt P31749). Description: Inhibition of AKT phosphorylation in human NCI-H1650 cells at 20 to 40 uM after 12 hrs by Western blot analysis. The series is classed as cell-based.
Sequence of RAC-alpha serine/threonine-protein kinase (Homo sapiens) (P31749 whole entry): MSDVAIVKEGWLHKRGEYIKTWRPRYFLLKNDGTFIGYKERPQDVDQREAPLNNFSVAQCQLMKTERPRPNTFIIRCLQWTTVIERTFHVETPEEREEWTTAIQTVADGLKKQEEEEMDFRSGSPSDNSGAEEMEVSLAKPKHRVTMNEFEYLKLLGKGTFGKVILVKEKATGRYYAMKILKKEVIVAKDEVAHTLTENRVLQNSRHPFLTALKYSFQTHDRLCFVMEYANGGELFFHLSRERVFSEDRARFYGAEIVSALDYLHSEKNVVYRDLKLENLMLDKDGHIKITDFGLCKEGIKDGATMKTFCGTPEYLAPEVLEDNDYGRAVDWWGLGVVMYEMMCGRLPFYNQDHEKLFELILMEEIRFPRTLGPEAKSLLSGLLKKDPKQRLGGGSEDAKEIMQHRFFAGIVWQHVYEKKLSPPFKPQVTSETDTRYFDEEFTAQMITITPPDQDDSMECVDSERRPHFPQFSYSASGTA
Series [39] concerns NCI-H1650. Description: Inhibition of ERK phosphorylation in human NCI-H1650 cells at 20 to 40 uM after 12 hrs by Western blot analysis. The series is classed as cell-based.
Series [40] concerns the target T1, D(4) dopamine receptor (Homo sapiens). The series can be described thus: Binding affinity to dopamine D4 receptor (unknown origin) at 1 mM by radioligand displacement assay relative to control.

Sequence of Sodium-dependent dopamine transporter (Homo sapiens) (Q01959 whole entry): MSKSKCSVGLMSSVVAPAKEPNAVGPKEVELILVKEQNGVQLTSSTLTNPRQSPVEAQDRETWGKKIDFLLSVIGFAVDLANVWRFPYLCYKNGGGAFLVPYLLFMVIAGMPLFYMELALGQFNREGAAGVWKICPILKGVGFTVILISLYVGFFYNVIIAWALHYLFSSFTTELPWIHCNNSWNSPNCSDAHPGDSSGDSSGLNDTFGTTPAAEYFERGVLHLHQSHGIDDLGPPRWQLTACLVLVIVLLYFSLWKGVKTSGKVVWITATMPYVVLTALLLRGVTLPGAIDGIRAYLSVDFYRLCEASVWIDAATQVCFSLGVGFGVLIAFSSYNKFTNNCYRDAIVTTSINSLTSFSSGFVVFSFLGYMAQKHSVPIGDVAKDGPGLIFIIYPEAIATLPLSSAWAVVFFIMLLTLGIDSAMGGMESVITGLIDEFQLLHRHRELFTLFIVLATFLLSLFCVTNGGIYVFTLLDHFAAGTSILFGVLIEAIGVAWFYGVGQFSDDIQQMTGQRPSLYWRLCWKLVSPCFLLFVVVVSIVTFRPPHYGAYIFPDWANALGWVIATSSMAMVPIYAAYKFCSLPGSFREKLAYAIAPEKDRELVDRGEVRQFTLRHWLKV

Usually AUC(0-inf) stands for total exposure, with the tail of the curve extrapolated. Higher therefore signals more exposure. The term inhibition denotes the relative decrease from the control value, in per cent. What is called bioavailability is dose-corrected exposure relative to a reference, in per cent. A low value points to poor availability. One may read the clearance as a measure of how efficiently the substance is removed, as volume per time. A higher clearance goes with a high capacity for elimination. As a reminder, the GI50 is the concentration that inhibits growth by half. As usually defined, the AUC(0-t) is the area under the concentration-time curve up to a stated or last time point. The Cmax is the highest concentration seen after dosing. Usually half-life stands for how long it takes for the measured level to halve. Broadly, the Tmax is the time from dosing to the highest level. Turning to `Cc1ccc(S(=O)(=O)NCCCN2c3ccccc3Sc3ccc(Cl)cc32)cc1`, the figures for the AUC(0-inf) in series [1], in series [8] and in series [18] were 2510 ng·h/mL, 7570 ng·h/mL and 1500 ng·h/mL, respectively. In addition, the inhibition in series [2] is less than 5%; in series [15] it was 12%; in series [16], 14%; in series [25], less than 10%. For the same molecule, the results for the Activity result in the series on Mus musculus and with NCI-H1650 [21] were “Non-toxic” and “Dose-dependent effect”, respectively. Moreover, the bioavailability in series [3] is 16.9%; in [5], 50.2%. Further, the clearance in series [4] is 11.1 mL/min/kg. Further, the GI50 in the series with NCI-H1650 [6] was more than 40 µM. Also, the AUC(0-t) in series [7] worked out at 1480 ng·h/mL; in series [13], 2500 ng·h/mL; in series [20], 7440 ng·h/mL. Besides, the results for the Cmax in series [9] and in series [17] were 2250 ng/mL and 834 ng/mL, respectively. In series [10], this molecule yielded a C0 of 2970 ng/mL. In addition, the half-life is 3.14 h in [11], 1.36 h in series [14] and 4.35 h in [24]. Moreover, the result in the series with NCI-H1650 [12] was Active. Also, the results for the Tmax in series [19] and in series [23] were 1 h and 0.5 h, respectively. Further, in series [22], the Vd turned out to be 0.72 L/kg.
As for `Cc1ccc(S(=O)(=O)NCCCN2c3ccccc3CCc3ccc(Cl)cc32)cc1`, the inhibition in series [2] is less than 5%; in [26], less than 5%; in series [27], less than 5%; in series [28] it was less than 5%; in series [25], less than 10%. In addition, the GI50 in the series with NCI-H1650 [6] was more than 40 µM.
On to `CN(C)CCCN1c2ccccc2CCc2ccc(Cl)cc21` [CLOMIPRAMINE], for which the inhibition in series [29] came to 90%; in series [30], 60%; in series [31], 5%; in series [33], 14%; in series [35], 100%. In the series with NCI-H1650 [6], the GI50 is more than 40 µM. In series [32], the “inhibition (INH)” value is given as “Active”. The outcome with NCI-H1650 [34] was Active.
As to `CN1CCN(CCCN2c3ccccc3Sc3ccc(C(F)(F)F)cc32)CC1` [TRIFLUOPERAZINE], the inhibition in series [2] is more than 95%; in series [26] it was more than 95%; in series [36], more than 95%; in [37], more than 95%; in [27], 73%; in series [15] it was more than 95%. Besides, the inhibition in series [16] is more than 95%; in series [28] it was more than 95%; in [25], 81%; in series [40] it was more than 95%. Moreover, in the series with Mus musculus, the Activity entry was “Toxic”. Besides, the GI50 with NCI-H1650 [6] came out at 12.2 µM. Besides, the inhibition result (in [38]; in the series on NCI-H1650 [39]) was “Active” in each case. The result with NCI-H1650 [34] was Active.
